From PubChem BioAssay
An excerpt weighted towards active compounds, which were near 1.8% of everything screened.
HTRA1 inh: inhibitors of human serine peptidase HTRA1 | Q92743 | recombinant HTRA1, FP-rhodamine activity-based probe, fluorescence polarization | inhibition, % at 5.96 µM | 340,000 compounds, 0.5% hits | AID 504803; in the data active means inhibition above about 36%;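 further: 0% = enzyme with DMSO and 100% = wells lacking enzyme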
mABHD4 FP: inhibitors of mouse ABHD4; Q8VD66; purified mABHD4, FP-Rh probe fluorescence polarization; inhibition, % at 8.92 µM; 370,000 compounds, 0.54% hits;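 active means inhibition exceeding the mean over every tested compound plus 3 SD, cut at about 30% in these data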;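 further: 0% = plate median of compound wells and 100% = S159A mutant with DMSO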
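Assay system: wild-type mouse ABHD4 protein; compound: single nominal dose of 8.92 µM, 0.89% DMSO final; schedule: 45 min + 60 min at 25 °C; measured by: FP readout, ex 525 nm / em 598 nm; evaluation: % inhibition of FP-Rh probe binding versus controls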
Tn6 DDE FP: inhibitors of Tn6 peptide binding to human fibrin DD(E). Fibrin DD(E) TRITC-Tn6 fluorescence polarization displacement. inhibition, % at 8.3 µM. P02675. 370,000 compounds, 0.21% hits;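 active means inhibition above a per-campaign cutoff: mean of compounds within control limits plus 3 SD, cut at about 15% in these data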;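 further: 0% = median of all compound wells on the plate and 100% = blocking peptide control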
Target sequence (P02675 whole entry, looked up): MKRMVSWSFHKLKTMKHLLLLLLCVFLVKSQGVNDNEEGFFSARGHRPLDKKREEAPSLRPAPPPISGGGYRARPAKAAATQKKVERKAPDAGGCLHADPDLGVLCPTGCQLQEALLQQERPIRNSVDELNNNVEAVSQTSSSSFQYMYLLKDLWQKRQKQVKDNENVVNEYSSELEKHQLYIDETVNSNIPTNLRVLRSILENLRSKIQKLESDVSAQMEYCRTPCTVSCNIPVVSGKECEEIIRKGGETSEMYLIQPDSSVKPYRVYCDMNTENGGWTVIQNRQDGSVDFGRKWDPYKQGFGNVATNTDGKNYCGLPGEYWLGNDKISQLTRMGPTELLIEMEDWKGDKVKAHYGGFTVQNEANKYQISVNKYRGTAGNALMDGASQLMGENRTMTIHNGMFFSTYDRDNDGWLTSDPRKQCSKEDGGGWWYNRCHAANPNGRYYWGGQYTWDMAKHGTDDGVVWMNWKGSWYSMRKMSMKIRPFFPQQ
TCR CD3 inh: blocks the human TCR-CD3 interaction; inhibition, % at 9.4 µM; TAMRA-labeled TCR probe fluorescence, biochemical; 360,000 compounds, 0.37% hits; in the data active means inhibition above about 19%;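 further: recombinant mutant TCR 2C K166C tagged with TAMRA read by polarization; 0% = receptor in buffer alone and 100% = receptor with positive control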
DDE Tn7 FP inh: disrupts Tn7 cyclic peptide binding to fibrin D-Dimer-E complex; P02675; FP displacement of FITC-Tn7 peptide from fibrin DD(E); 0% = median of compound wells per plate; inhibition, % at 8.3 µM; 370,000 compounds, 0.13% hits;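 active means inhibition above the mean of compounds falling within the control limits plus 3 SD of them, cut at about 14% in these data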;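 further: 0% = plate median of compound wells and 100% = 10 µM Aha-Tn7 peptide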
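System: human fibrin DD(E); quantity: Fibrin-DD(E) at 2 µM final; also added: fluorescent Tn7 probe at 0.1 µM; compound dosing: single nominal test concentration of 8.3 µM per compound; schedule: 10 min preincubation, 3 h with tracer, room temperature; detection: fluorescence polarization of the labelled Tn7 tracer; repeats: one replicate per compound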
SIAE primary: inhibitors of human sialic acid acetylesterase SIAE; Q9HAT2; SIAE FP-Rh probe binding, fluorescence polarization; inhibition, % at 9.66 µM; 370,000 compounds, 0.69% hits; AID 1053197;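 active means inhibition above a cutoff: mean of compounds within the control limits plus 3 SD of those, cut at about 17% in these data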;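 further: 0% = plate median of compound wells and 100% = probe without SIAE protein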
mABHD4 conf: confirmation of mouse ABHD4 inhibitors | shares compounds with mABHD4 FP | AID 720658 | purified mABHD4, FP-Rh probe fluorescence polarization | inhibition, % at 8.92 µM | 1,800 compounds, 55% hits;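 active means mean inhibition across replicates above the hit cutoff set in the primary screen, cut at about 30% in these data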;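 further: 0% = wild-type ABHD4 with DMSO and 100% = catalytically dead S159A mutant with DMSO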
Starred values were filed as active, the others as inactive; nt = not tested or not shown.

SMILES | HTRA1 inh | mABHD4 FP | Tn6 DDE FP | TCR CD3 inh | DDE Tn7 FP inh | SIAE primary | mABHD4 conf
CCc1nc(C)cn1S(=O)(=O)c1cc(C)c(OC)cc1C | -1 | 2 | 4 | 2 | 1 | -2 | nt
COc1ccc(S(=O)(=O)N(C(=O)c2ccco2)c2cc3sc(=O)oc3c3ccccc23)cc1 | 22 | 54* | -11 | 3 | 0 | -53 | 31*
COc1ccc(NC(=S)Nc2ccc(N)c([N+](=O)[O-])c2)cc1 | 36 | 34* | -4 | -2 | 2 | 2 | 8
O=C(CSC1=NNC(c2ccccn2)S1)Nc1cccc(Cl)c1 (configuration not stated) | nt | 36* | 3 | -12 | -3 | -1 | -9
O=C(NN=Cc1ccccc1C(F)(F)F)c1cc(-c2ccc(Cl)cc2)n[nH]1 | nt | -15 | 6 | nt | 1 | -10 | nt
CCCC1CCC2(CC1)CCC2OC(=O)Nc1ccc(F)cc1 (configuration not stated) | nt | -14 | 5 | nt | -3 | -4 | nt
O=S(=O)(c1ccc(NC(=S)N/N=C/c2cccc(Oc3ccccc3)c2)cc1)N1CCOCC1 | -13 | 2 | -4 | -2 | -5 | -2 | nt
Cc1cccc(OCC(C)CN2CCC(C(O)(c3ccccc3)c3ccccc3)CC2)c1 (configuration not stated) | nt | 1 | 0 | nt | -3 | 8 | nt
Cc1ccccc1NC1=C/C(=N\S(=O)(=O)c2ccc(C(=O)O)cc2)c2ccccc2C1=O | 26 | 63* | 6 | 4 | 2 | 4 | 65*
O=C(CSc1nnc(-c2ccccn2)n1-c1ccc(Cl)cc1)Nc1ccc(S(=O)(=O)Nc2nccs2)cc1 | nt | -8 | -7 | nt | -1 | -13 | nt
O=C(O)c1ccc(N/N=C/c2ccc(-c3ccc(Br)cc3)o2)cc1 | 16 | 42* | 4 | 4 | -7 | 3 | 84*
O=C(c1cccs1)N1CC[C@H]2[C@H](CCCN2Cc2ccc(F)cc2)C1 | nt | 2 | 7 | nt | 3 | -2 | nt
Oc1ccccc1Nc1nc(NCC2CCCO2)c2ccccc2n1 (configuration not stated) | -11 | 4 | 1 | -3 | 3 | 2 | nt
Cc1cc(C)cc(Nc2ccc(C(=O)O)cc2[N+](=O)[O-])c1 | -1 | 32* | -3 | -1 | -5 | -2 | 54*
CN1CCN(c2ccc3c(c2)Oc2ccccc2CN(Cc2cn(Cc4cccc(C(F)(F)F)c4)nn2)S3(=O)=O)CC1 | nt | -1 | 0 | nt | 2 | 11 | nt
CC1CCCC(C)N1C(=O)COC(=O)CCC(=O)c1cccs1 (configuration not stated) | -2 | 60* | 6 | 9 | -2 | 5 | -7
CN(CCO)c1cccc2c1S(=O)(=O)N(Cc1cn(Cc3ccccc3C(F)(F)F)nn1)Cc1ccccc1O2 | nt | -3 | -7 | nt | 3 | 7 | nt
CC1=NN(Cc2ccccc2)C(=O)C1C(c1ccc(Cl)cc1)C(C#N)C#N (configuration not stated) | 33 | 83* | 0 | -8 | -1 | 8 | 29
O=C(O)c1ccc(N/N=C/c2ccc(-c3ccccc3Cl)o2)cc1 | -2 | 40* | -2 | 0 | 1 | 14 | 46*
Cc1[nH]n(-c2ncc(-c3ccccc3)s2)c(=O)c1C(c1ccc(Cl)cc1)C(C#N)C#N (configuration not stated) | 12 | 49* | -1 | -13 | 0 | 14 | 52*
COC(=O)COc1ccc(C2Nc3c(Cl)ccc(C(=O)O)c3C3C=CCC32)cc1 (configuration not stated) | 28 | 36* | 3 | 16 | -6 | -7 | 20
CCOC(=O)CC[C@H]1CC[C@]2(CCCN(C(=O)C3CCCC3)C2)O1 | nt | 1 | -1 | nt | 0 | 0 | nt
CC(C)c1ccc(NC(=O)C(c2ccccc2)N2CCN(C=O)CC2)cc1 (configuration not stated) | -7 | 0 | 3 | 10 | 3 | -3 | nt
COc1ccc(C2C3=C(CC(C)(C)CC3=O)Oc3ncn4nc(-c5cccnc5)nc4c32)cc1 (configuration not stated) | 2 | 30* | -15 | 3 | 8 | -2 | -13
CC(C)[C@@H]1CC[C@@H](C)C[C@H]1OC[B-](F)(F)F | nt | 43* | -4 | -6 | -1 | 8 | 47*
Cc1ccccc1S(=O)(=O)NNC(=O)C(=O)NNc1ccccn1 | 6 | 35* | -3 | -2 | 2 | -4 | 33*
